The Ki is the dissociation constant of the complex between target and ligand, obtained from inhibition or displacement. In general, IC50 refers to the concentration at which inhibition is half-maximal. A higher IC50 goes with lower potency. Usually EC50 stands for the concentration needed to bring the measured effect to its halfway point. Higher therefore signals a less potent agent. As usually defined, the inhibition is the percentage by which the read-out fell short of the control. A higher inhibition goes with strong suppression.

Each structure is given as a SMILES string.

17 compounds from ChEMBL document CHEMBL1147411, “7-Hydroxynaphthalen-1-yl-urea and -amide antagonists of human vanilloid receptor 1” (Bioorg Med Chem Lett, 2004) can be followed below.

Assay [1] has as its target T1, Transient receptor potential cation channel subfamily V member 1 (Homo sapiens, UniProt Q8NER1). The assay is described as follows: Binding affinity towards cloned human vanilloid receptor subtype 1 in HEK293 cell membranes using [3H]RTX as radioligand. In a few lines: (§1)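 Human VR1 stably expressed in HEK293 cells. Membranes were made by homogenizing, spinning at 3000 rpm for 10 min, and spinning the supernatant at 18,000 rpm for 20 min. Binding was 60 min at 37 °C with 0.3–0.6 nM [3H]-RTX in HEPES buffer pH 7.4. Samples were ice-cooled, given α-acid glycoprotein, centrifuged, and the pellet counted. Nonspecific binding used 200 nM unlabeled RTX. Percent inhibition calculated; Ki by Cheng–Prusoff.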

Assay [2] concerns the target T1, Transient receptor potential cation channel subfamily V member 1. The assay is described as follows: Functional antagonistic activity against human vanilloid receptor subtype 1 in HEK293 cell […] as inhibition of agonist-induced increases in intracellular [Ca2+] levels. The format is cell-based. In a few lines: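 Fluo-3/AM-loaded hVR1/HEK cells were read by FLIPR. Cells were incubated with compound, then challenged with capsaicin at a concentration giving ~80% maximal response. IC50 came from the inhibition of the capsaicin-induced Ca2+ rise.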

The target is the same in assay [3]. The assay can be described thus: Increased [Ca2+] influx in HEK293 cell […] human vanilloid receptor subtype 1. The format is functional, cell-based. In a few lines:
(§2)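 hVR1/HEK cells on poly-D-lysine-coated plates were loaded with Fluo-3/AM for 1 h after 2 days. Cells received single compound concentrations, and intracellular Ca2+ was read by FLIPR for 3 min. Capsaicin was then added at […] final to fully activate VR1.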

The target is the same in assay [4]. The assay can be described thus: Displacement of [3H]-RTX binding to human vanilloid receptor subtype 1 expressed in HEK293 cell membranes (inactive). In a few lines:
as §1

Assay [5] shares this target. The assay can be described thus: Increased [Ca2+] influx in HEK293 cell […] human vanilloid receptor subtype 1 (inactive). Format: functional, cell-based. The procedure, abridged: as §2
Assay [6] has the same target. The assay can be described thus: Displacement of [3H]RTX binding to human vanilloid receptor subtype 1 expressed in HEK293 cell membranes at 10 uM. In a few lines:
as §1
Background: In a radioligand displacement assay an active substance lowers the binding of a labelled ligand.

T1 sequence (Q8NER1 whole entry): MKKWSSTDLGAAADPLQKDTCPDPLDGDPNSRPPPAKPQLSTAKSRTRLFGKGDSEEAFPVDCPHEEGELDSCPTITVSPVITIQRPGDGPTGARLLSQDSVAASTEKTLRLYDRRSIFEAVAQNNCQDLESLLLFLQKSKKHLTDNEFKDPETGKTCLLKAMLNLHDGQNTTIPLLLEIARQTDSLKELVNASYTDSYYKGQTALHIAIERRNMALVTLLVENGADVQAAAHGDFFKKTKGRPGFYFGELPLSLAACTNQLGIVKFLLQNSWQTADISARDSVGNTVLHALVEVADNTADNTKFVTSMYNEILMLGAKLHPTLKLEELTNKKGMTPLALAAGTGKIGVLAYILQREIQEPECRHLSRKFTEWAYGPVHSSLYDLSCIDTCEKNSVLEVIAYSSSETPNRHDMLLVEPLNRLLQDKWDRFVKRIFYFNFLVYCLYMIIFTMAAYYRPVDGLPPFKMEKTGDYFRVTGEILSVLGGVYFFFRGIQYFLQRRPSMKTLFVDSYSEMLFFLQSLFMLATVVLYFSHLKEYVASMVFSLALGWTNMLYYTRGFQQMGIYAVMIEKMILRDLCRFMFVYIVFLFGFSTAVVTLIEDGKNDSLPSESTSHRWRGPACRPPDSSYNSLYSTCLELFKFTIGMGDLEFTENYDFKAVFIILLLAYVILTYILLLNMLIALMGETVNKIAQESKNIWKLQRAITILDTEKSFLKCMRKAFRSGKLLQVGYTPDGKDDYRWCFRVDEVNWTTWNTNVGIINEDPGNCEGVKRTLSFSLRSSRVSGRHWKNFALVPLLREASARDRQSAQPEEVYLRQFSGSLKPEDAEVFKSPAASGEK

On to `O=C(NCc1ccc(OC(F)(F)F)cc1)Nc1cccc2ccc(O)cc12`, for which the affinity in assay [1], expressed as Ki, was 1 nM. Moreover, the IC50 in assay [2] worked out at 27 nM.

In assay [1], `Oc1cc2c(cc1O)CN(C(=S)NCCc1ccc(Cl)cc1)CCC2` [CAPSAZEPINE] showed a Ki of 120 nM. In assay [2], this compound came in with a half-maximal inhibitory concentration (IC50) of 100 nM.

In the case of `O=C(NCc1ccc(C(F)(F)F)cc1)Nc1cccc2ccc(O)cc12`, the inhibitory constant (Ki) in assay [1] was 1 nM. In assay [2], this compound showed an IC50 of 4 nM.

In the case of `O=C(NCCSCc1cccc(C(F)(F)F)c1)N1CCSCC1`, in assay [3], the midpoint of the response, the EC50, lay at 390 nM.

For `O=C(NCCc1ccc(Cl)c(Cl)c1)Nc1cccc2ccc(O)cc12`, the Ki in assay [1] came to 1 nM. In assay [2], the half-inhibitory concentration (IC50) is 90 nM.

Take `CN(Cc1ccccc1)C(=O)Nc1cccc2ccc(O)cc12`: in assay [4], the Ki is greater than 10000 nM. Moreover, the half-inhibitory concentration (IC50) in assay [5] was greater than 10000 nM.

Consider `O=C(NCc1ccccc1)Nc1cccc2ccc(O)cc12`, for which, in assay [2], the IC50 came to 45 nM.

As for `O=C(Nc1cccc2ccc(O)cc12)Oc1ccccc1`, the concentration for half-maximal inhibition (IC50) in assay [2] came out at 6300 nM. Further, in assay [4], the Ki was greater than 10000 nM.

Compound `O=C(CCc1ccc(Cl)c(Cl)c1)Nc1cccc2ccc(O)cc12` yielded an inhibition constant Ki in assay [1] of 4.6 nM. Also, the IC50 in assay [2] came out at 17 nM.

Regarding `O=C(Cc1ccc(Cl)c(Cl)c1)Nc1cccc2ccc(O)cc12`, the IC50 in assay [2] was 770 nM.

Compound `O=C(Nc1cccc2ccc(O)cc12)N(Cc1ccccc1)Cc1ccccc1` displayed an IC50 in assay [5] greater than 10000 nM.

As to `O=C(CCc1ccc(Cl)cc1)Nc1cccc2ccc(O)cc12`, in assay [1], the affinity corresponds to a Ki of 9.8 nM. The compound further displayed a half-inhibitory concentration (IC50) in assay [2] of 21 nM.

Regarding `CC(NC(=O)Nc1cccc2ccc(O)cc12)c1ccc(C(F)(F)F)cc1` (stereo not drawn), the affinity in assay [1], expressed as Ki, was 4 nM.

`O=C(Nc1cccc2ccc(O)cc12)c1ccc(Cl)cc1` showed an IC50 in assay [2] of 320 nM. In assay [6], this compound displayed an inhibition of 28%.

As to `O=C(NCc1cccc(C(F)(F)F)c1)Nc1cccc2ccc(O)cc12`, in assay [1], the affinity, expressed as Ki, was 2.1 nM. In addition, the half-inhibitory concentration (IC50) in assay [2] was determined as 26 nM.

`O=C(NCc1ccc(F)c(F)c1)Nc1cccc2ccc(O)cc12` came in with a Ki in assay [1] of 7 nM.

For `O=C(NCc1ccc(Cl)c(Cl)c1)Nc1cccc2ccc(O)cc12`, the inhibitory constant (Ki) in assay [1] stood at 2 nM. In addition, in assay [2], the IC50 worked out at 15 nM.
